Source: PubChem BioAssay (several laboratories)
In the library only some 2.5% were active in any assay of this set; here they are far more common.
ADAM17 inh – inhibits human ADAM17 | P78536 | recombinant ADAM17, EDANS/DABCYL FRET peptide cleavage | inhibition, % at 6.95 µM | 0.83% of 370,000 active;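 active = inhibition above the mean of compounds lying between control limits plus 3 SD, set per campaign, cut at about 8.5% in these data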;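 note: 0% = DMSO-only wells as the low control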
GASC-1 inh – inhibitors of human GASC-1 (JMJD2C) demethylase | Q9H3R0 | GST-JMJD2C(1-420) H3K9me3 demethylation, DELFIA europium | inhibition, % at 2.35 µM | 0.069% of 330,000 active | AID 2099;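 active = more than half of a compound's replicate wells show inhibition beyond 50%, single wells judged on their own value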;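 note: signal counts dimethyl H3K9 product captured on neutravidin plate; 0% = median of DMSO wells and 100% = 0.3 times that DMSO median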
proKLK7 act – activates the human kallikrein-7 zymogen. activation, % at 7 µM. P49862. purified proKLK7, EDANS-DABCYL substrate fluorescence; 100% is mature enzyme control, 0% vehicle. 0.9% of 370,000 active;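 active = activation above the mean of all tested compounds plus 3 SD, computed per campaign excluding outliers beyond control limits, cut at about 13% in these data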
Target sequence (P49862 whole entry, looked up): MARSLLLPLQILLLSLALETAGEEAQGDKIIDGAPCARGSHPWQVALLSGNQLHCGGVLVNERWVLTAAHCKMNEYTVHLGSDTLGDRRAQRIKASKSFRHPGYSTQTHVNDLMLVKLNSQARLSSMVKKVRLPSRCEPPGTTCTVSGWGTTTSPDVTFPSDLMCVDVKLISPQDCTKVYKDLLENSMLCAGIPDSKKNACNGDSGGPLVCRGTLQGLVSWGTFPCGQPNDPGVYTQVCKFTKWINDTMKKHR
NR2E3 ag-1 – human photoreceptor-specific nuclear receptor agonism; Q9Y5X4; inhibition of corepressor binding, % at 3.98 µM; CHO-S Gal4-NCOR/VP16-NR2E3 two-hybrid, luciferase; AID 602229; 0.35% of 360,000 active;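 active = inhibition above the mean of all tested compounds plus 3 SD, cut at about 70% in these data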;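 note: 0% = DMSO with NR2E3 transfected cells and 100% = cells lacking NR2E3 construct; higher means lower luciferase signal from less NR2E3 corepressor binding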
ADAM10 inh – inhibits human ADAM10; O14672; recombinant ADAM10, EDANS/DABCYL FRET peptide cleavage, 3 h; inhibition, % at 7 µM; 0.62% of 370,000 active; AID 720582;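 active = inhibition above a per-campaign cutoff equal to the mean of compounds falling between control-based bounds plus 3 SD, cut at about 20% in these data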;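 note: 0% = DMSO wells while the 100% control is not disclosed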
Target sequence (O14672 214-748 limits assumed): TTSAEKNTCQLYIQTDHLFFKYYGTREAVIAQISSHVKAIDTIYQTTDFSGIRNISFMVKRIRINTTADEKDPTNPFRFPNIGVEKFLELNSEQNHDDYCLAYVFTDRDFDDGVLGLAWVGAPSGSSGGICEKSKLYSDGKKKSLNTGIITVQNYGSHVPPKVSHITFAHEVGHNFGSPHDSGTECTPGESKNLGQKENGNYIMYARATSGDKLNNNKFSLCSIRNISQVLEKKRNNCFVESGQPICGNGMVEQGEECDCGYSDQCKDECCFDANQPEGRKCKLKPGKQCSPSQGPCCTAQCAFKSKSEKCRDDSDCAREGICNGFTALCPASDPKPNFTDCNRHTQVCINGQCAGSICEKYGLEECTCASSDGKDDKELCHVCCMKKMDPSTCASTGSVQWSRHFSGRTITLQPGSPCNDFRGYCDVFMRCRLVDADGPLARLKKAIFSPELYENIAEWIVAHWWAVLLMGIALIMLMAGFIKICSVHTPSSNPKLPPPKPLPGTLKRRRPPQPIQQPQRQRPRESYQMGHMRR
NR2E3 ag-2 – agonists of human nuclear receptor NR2E3. 0.12% of 320,000 active. inhibition of corepressor binding, % at 4.78 µM. GST-NR2E3/biotin-RetCOR TR-FRET, 1536-well. Q9Y5X4. AID 2300;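 active = percent inhibition above the cutoff of mean plus 3 SD of all tested compounds, set per screening campaign, cut at about 20% in these data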;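 note: 0% = DMSO wells and 100% = biotin wells as full block of FRET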
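Test system – NR2E3–RetCOR corepressor complex · Quantity – NR2E3 fusion 1.35 nM · Buffer or medium – Tris pH 7.5 · Incubation – Compound–protein incubation for 5 h at 4 °C · Technique – TR-FRET, Eu(K)-anti-GST donor, streptavidin-D2 acceptor, ex 340, em 617/671 nm · Evaluation – percent inhibition of 671/617 nm emission ratio versus biotin and DMSO controls · Plate – 1536-well format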
NR2E3 ag confirm – confirmation of human NR2E3 agonists; AID 624378; 51% of 2,300 active; shares compounds with NR2E3 ag-1; CHO-S mammalian two-hybrid NR2E3-NCOR, luciferase luminescence; inhibition, % at 3.98 µM;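 active = average inhibition above a cutoff equal to the mean inhibition of all tested compounds plus one SD, cut at about 70% in these data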;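 note: 0% = DMSO in NR2E3 cells and 100% = DMSO in cells lacking NR2E3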
GAL4-VP16 luc – GAL4-VP16 reporter inhibition in NR2E3 agonist counterscreen | CHO-S GAL4-VP16 luciferase reporter, luminescence | shares compounds with NR2E3 ag-1 | AID 624379 | inhibition, % at 3.98 µM | 29% of 2,300 active;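 active = mean inhibition above a cutoff equal to the average over all tested compounds plus one standard deviation, cut at about 70% in these data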;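 note: luciferase from a UAS reporter driven by GAL4-VP16 transactivation; 0% = DMSO with VP16-transfected cells and 100% = DMSO with cells lacking VP16; higher means less reporter light so more repression of VP16 activity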
proKLK7 act conf – proKLK7 activation, confirmation | shares compounds with proKLK7 act | purified proKLK7, EDANS-DABCYL substrate fluorescence; scaled: vehicle 0, mature enzyme 100 | activation, % at 7 µM | 68% of 3,200 active;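 active = activation, as change over the incubation, above the mean of all tested compounds plus 3 SD, cut at about 13% in these data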
EDANS-DABCYL int – optically interferes with EDANS-DABCYL signal, flagging KLK7 hits | activation, % at 7 µM | shares compounds with proKLK7 act | EDANS-DABCYL substrate fluorescence interference, no enzyme, 4 h; solvent 0%, active enzyme control 100% | 80% of 3,200 active;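 active = activation above the all-compound mean plus 3 SD, ignoring values outside control-based bounds, cut at about 4.8% in these data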;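 note: value is the 4 h activation minus the activation read at time zero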
ADAM10 confirm – confirmation of inhibitors of human ADAM10; shares compounds with ADAM10 inh; ADAM10 QFRET peptide cleavage, EDANS fluorescence; inhibition, % at 6.95 µM; 1% of 2,100 active; AID 743208;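 active = inhibition above about 20% chosen separately for each screening run, limit read from the data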;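 note: 0% = DMSO wells and 100% = marimastat wells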
ADAM17 counter – ADAM17 inhibition, counter-screen for ADAM10 exosite hits. shares compounds with ADAM10 inh. ADAM17 QFRET peptide cleavage, EDANS fluorescence. inhibition, % at 6.95 µM. 0.5% of 2,100 active;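 active = mean triplicate inhibition above the solvent-only control wells' mean plus 3 SD, cut at about 12% in these data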;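 note: 0% = DMSO wells and 100% = marimastat wells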
* hit, by the source's call.

How did COc1ccc(/C=N\NC(=O)c2ccccc2)cc1COc1ccccc1 do in these assays?
ADAM17 inh: 4.6; GASC-1 inh: 8.1; proKLK7 act: 0.3; NR2E3 ag-1: -74.9; ADAM10 inh: 3.4; NR2E3 ag-2: -1.2

What do the screens show for `Cc1ccc(C(=O)N/N=C/c2ccc([N+](=O)[O-])s2)cc1`?
ADAM17 inh: -3.4; GASC-1 inh: 0.3; proKLK7 act: -0.6; NR2E3 ag-1: 69.2; ADAM10 inh: -8.7; NR2E3 ag-2: -4.2; NR2E3 ag confirm: -2.6; GAL4-VP16 luc: 67.8

Results for CN(C)CCNc1ccc2nnn3c4ccc(O)cc4c(=O)c1c23 ?
ADAM17 inh: -6.6; proKLK7 act: 1.3; NR2E3 ag-1: -29.6; ADAM10 inh: -37.9

How did Cc1cc(-c2nnc(SCC(=O)Nc3ccccc3C(F)(F)F)o2)c(C)n1-c1ccccc1 do in these assays?
ADAM17 inh: -1.8; GASC-1 inh: 2.2; proKLK7 act: 0.0; NR2E3 ag-1: 49.7; ADAM10 inh: 6.1; NR2E3 ag-2: -1.1; NR2E3 ag confirm: 29.4; GAL4-VP16 luc: -7.9

Results for Cc1cc(Nc2nc3ccccc3[nH]c2=O)n(-c2ccccc2)n1 ?
ADAM17 inh: 6.9; proKLK7 act: -0.2; NR2E3 ag-1: 51.6; ADAM10 inh: -1.6; NR2E3 ag-2: -0.8; NR2E3 ag confirm: 40.5; GAL4-VP16 luc: 22.0

Results for COc1cc([N+](=O)[O-])ccc1NC(=O)Cc1ccccc1 ?
ADAM17 inh: -5.1; GASC-1 inh: 1.6; proKLK7 act: 0.2; NR2E3 ag-1: 15.2; ADAM10 inh: -1.4; NR2E3 ag-2: -1.1

How did COc1cc(/C=N/Nc2nc(Nc3ccc(C)cc3)nc(-n3nc(C)cc3C)n2)cc(OC)c1OC do in these assays?
ADAM17 inh: -1.1; GASC-1 inh: 3.9; proKLK7 act: -2.5; NR2E3 ag-1: 58.9; ADAM10 inh: -10.7; NR2E3 ag-2: -0.8; NR2E3 ag confirm: 17.5; GAL4-VP16 luc: -17.6

Results for Cc1ccc(-n2nc3c(=O)n(CCCC(=O)NCc4cccc(F)c4)nc(C)c3c2C)cc1 ?
ADAM17 inh: -2.7; GASC-1 inh: 2.8; proKLK7 act: 0.3; NR2E3 ag-1: 51.7; ADAM10 inh: 3.6; NR2E3 ag-2: -0.7; NR2E3 ag confirm: 20.4; GAL4-VP16 luc: 39.3

How did COc1cccc(C(=O)Nc2nnc(S(=O)(=O)N(C)Cc3ccc(F)cc3)s2)c1 do in these assays?
ADAM17 inh: -0.3; GASC-1 inh: -23.7; proKLK7 act: -0.4; NR2E3 ag-1: 49.6; ADAM10 inh: 6.3; NR2E3 ag-2: 0.9; NR2E3 ag confirm: 41.0; GAL4-VP16 luc: 18.8

What do the screens show for `O=C(Nc1ccc(OCC(F)(F)C(F)F)c(C(F)(F)F)c1)c1ccc(Cl)cc1`?
ADAM17 inh: 4.5; GASC-1 inh: 9.5; proKLK7 act: 0.5; NR2E3 ag-1: 89.9*; ADAM10 inh: 24.6*; NR2E3 ag-2: -1.8; NR2E3 ag confirm: 11.6; GAL4-VP16 luc: 48.0; ADAM10 confirm: 10.4; ADAM17 counter: 3.3

What do the screens show for `Cc1ccc(OCC(=O)N2N=C(C(F)(F)F)CC2(O)C(C)(C)C)cc1C` (stereo unspecified)?
ADAM17 inh: 2.6; GASC-1 inh: -2.0; proKLK7 act: 0.0; NR2E3 ag-1: 51.2; ADAM10 inh: -5.2; NR2E3 ag-2: 3.1; NR2E3 ag confirm: 58.9; GAL4-VP16 luc: 47.0

How did CCC1=C(CC2NCCc3ccccc32)CC2c3cc(OC)c(OC)cc3CCN2C1 (stereo unspecified) do in these assays?
ADAM17 inh: -35.9; proKLK7 act: 18.8*; NR2E3 ag-1: 97.3*; ADAM10 inh: -125.2; NR2E3 ag confirm: 90.5*; GAL4-VP16 luc: 87.2*; proKLK7 act conf: 1.7; EDANS-DABCYL int: 2.0

What do the screens show for `COc1ccc(Cn2c(=N)c(C(=O)NC3CCCCC3)cc3c(=O)n4ccccc4nc32)cc1`?
ADAM17 inh: -9.3; GASC-1 inh: inconclusive; proKLK7 act: -0.1; NR2E3 ag-1: -14.3; ADAM10 inh: -15.6; NR2E3 ag-2: 2.4

Results for COc1cccc(Cn2nnc(C(=O)Nc3cc(C)ccc3OC)c2N)c1 ?
GASC-1 inh: -2.0; NR2E3 ag-1: 55.8; NR2E3 ag-2: 2.5; NR2E3 ag confirm: 58.3; GAL4-VP16 luc: 11.2

Results for COc1cc(NC(=O)c2csc(N)n2)cc(C(=O)Nc2cccc(C(F)(F)F)c2)c1 ?
ADAM17 inh: 6.1; GASC-1 inh: 2.8; proKLK7 act: -0.1; NR2E3 ag-1: -45.7; ADAM10 inh: -1.8; NR2E3 ag-2: -1.6

What do the screens show for `Cc1ccc(NC(=S)NC2CCSc3ccccc32)cc1C` (stereo unspecified)?
ADAM17 inh: 3.9; GASC-1 inh: 2.7; proKLK7 act: -0.4; NR2E3 ag-1: 66.0; ADAM10 inh: -0.2; NR2E3 ag-2: 1.0; NR2E3 ag confirm: -7.7; GAL4-VP16 luc: 17.1

How did CCC1(O)C(=O)OCc2c1cc1n(c2=O)Cc2cc3cc(O)ccc3nc2-1 (stereo unspecified) do in these assays?
ADAM17 inh: -219.2; proKLK7 act: 63.9*; NR2E3 ag-1: 63.3; ADAM10 inh: inactive; NR2E3 ag confirm: 89.8*; GAL4-VP16 luc: 26.7; proKLK7 act conf: 74.1*; EDANS-DABCYL int: 76.8*

How did COc1cc(NC(=O)c2ccnc(N)c2)cc(C(=O)Nc2cccc(C(F)(F)F)c2)c1 do in these assays?
ADAM17 inh: 0.2; GASC-1 inh: -0.3; proKLK7 act: -0.1; NR2E3 ag-1: -21.5; ADAM10 inh: 1.8; NR2E3 ag-2: 2.6

What do the screens show for `COc1ccc(-c2cc3c(=O)n(CC(=O)NCCCN4CCN(Cc5ccccc5)CC4)ncn3n2)cc1`?
ADAM17 inh: -9.3; GASC-1 inh: -5.5; proKLK7 act: 0.8; NR2E3 ag-1: 48.1; ADAM10 inh: -25.3; NR2E3 ag-2: 3.3; NR2E3 ag confirm: 4.8; GAL4-VP16 luc: -19.5

What do the screens show for `Cc1ccc(CNS(=O)(=O)c2ccc3c(c2)NC(=O)C(C)S3)cc1` (stereo unspecified)?
ADAM17 inh: 1.6; GASC-1 inh: 9.3; proKLK7 act: 0.2; NR2E3 ag-1: 52.6; ADAM10 inh: 3.0; NR2E3 ag-2: 1.0; NR2E3 ag confirm: 45.6; GAL4-VP16 luc: 45.5
